Assay results from ChEMBL document CHEMBL4368930, “Synthesis and anti-HSV activity of tricyclic penciclovir and hydroxybutylguanine derivatives” (Bioorg Med Chem, 2019).

Assays:
Human alphaherpesvirus 1 [1] = assay: Antiviral activity against herpes simplex virus 1 KOS infected in HEL cells assessed as reduction in virus-induced cytopathogenicity by microscopic analysis; assay type: functional, organism-based; settings: Human alphaherpesvirus 1, strain KOS
CAPAN-1 = assay: Cytostatic activity against human Capan1 cells; assay type: ADME, cell-based
[2] = Cytotoxicity against HEL cells assessed as effect on cell morphology at 0.32 to 200 uM by microscopic analysis; assay type: cell-based; settings: human
TERT-RPE1 = assay: Cytostatic activity against human hTERT-RPE1 cells; assay type: ADME, cell-based; settings: RPE-1
In short: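 Cell proliferation was measured against the number of cells in untreated controls.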

Z-138 = assay: Cytostatic activity against human Z138 cells; assay type: ADME, cell-based
HL-60 = assay: Cytostatic activity against human HL60 cells; assay type: ADME, cell-based
[3] = Cytostatic activity against human DND41 cells; assay type: ADME, cell-based
Human alphaherpesvirus 2 = assay: Antiviral activity against herpes simplex virus 2 G infected in HEL cells assessed as reduction in virus-induced cytopathogenicity by microscopic analysis; assay type: functional, organism-based; settings: Human alphaherpesvirus 2, G
In short: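 Confluent cell monolayers were inoculated with 100 CCID50 of virus or 20 PFU. After a 1–2 h adsorption, residual virus was removed and cultures were incubated with the test compounds at 200, 40, 8, 1.6 and 0.32 μM. Cytopathicity was scored once it was complete in untreated infected controls.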

NCI-H460 = assay: Cytostatic activity against human NCI-H460 cells; assay type: ADME, cell-based
[4] = Cytostatic activity against human HAP1 cells; assay type: ADME, cell-based
K562 = assay: Cytostatic activity against human K562 cells; assay type: ADME, cell-based
Human alphaherpesvirus 1 [5] = assay: Antiviral activity against thymidine kinase deficient and aciclovir resistant herpes simplex virus 1 KOS infected in HEL cells assessed as reduction in virus-induced cytopathogenicity by microscopic analysis; assay type: functional, organism-based; settings: Human alphaherpesvirus 1, strain KOS
Human alphaherpesvirus 3 [6] = assay: Antiviral activity against Varicella-zoster virus Oka harboring thymidine kinase infected in HEL cells assessed as reduction in virus plaque formation; assay type: functional, organism-based; settings: Human alphaherpesvirus 3, Oka
Human alphaherpesvirus 3 [7] = assay: Antiviral activity against thymidine kinase deficient Varicella-zoster virus 07-1 infected in HEL cells assessed as reduction in virus plaque formation; assay type: functional, organism-based; settings: Human alphaherpesvirus 3, 07-1, HEL
Human betaherpesvirus 5 [8] = assay: Antiviral activity against Human cytomegalovirus Davis assessed as reduction in virus-induced cytopathogenicity by microscopic analysis; assay type: functional, organism-based; settings: Human betaherpesvirus 5, Davis
Human betaherpesvirus 5 [9] = assay: Antiviral activity against Human cytomegalovirus AD169 assessed as reduction in virus-induced cytopathogenicity by microscopic analysis; assay type: functional, organism-based; settings: Human betaherpesvirus 5, strain AD169

SMILES	EC50 (Human alphaherpesvirus 1 [1]) [µM]	IC50 (CAPAN-1) [µM]	MCC at up to 200 µM [2] [µM]	IC50 (TERT-RPE1) [µM]	IC50 (Z-138) [µM]	IC50 (HL-60) [µM]	IC50 [3] [µM]	EC50 (Human alphaherpesvirus 2) [µM]	IC50 (NCI-H460) [µM]	IC50 [4] [µM]	IC50 (K562) [µM]	EC50 (Human alphaherpesvirus 1 [5]) [µM]	EC50 (Human alphaherpesvirus 3 [6]) [µM]	EC50 (Human alphaherpesvirus 3 [7]) [µM]	EC50 (Human betaherpesvirus 5 [8]) [µM]	EC50 (Human betaherpesvirus 5 [9]) [µM]
O=c1c2ncn(CCCCO)c2nc2[nH]c(-c3ccccc3)cn12	> 100	69.1	> 100	> 100	> 100	> 100	> 100	> 100	> 100	> 100	> 100	> 100	–	–	–	–
O=c1c2ncn(CCC(CO)CO)c2nc2[nH]c(-c3ccc(O)cc3)cn12	7.6	> 100	> 100	> 100	> 100	> 100	> 100	2.3	> 100	> 100	> 100	> 100	9.6	≥ 74.5	> 100	> 100
O=c1c2ncn(CCC(CO)CO)c2nc2[nH]c(-c3ccc(F)cc3)cn12	8.9	82.8	> 100	> 100	> 100	> 100	> 100	28	> 100	> 100	> 100	12	> 100	> 100	> 100	> 100
CN[C@@H]1C[C@H]2O[C@@](C)([C@@H]1OC)n1c3ccccc3c3c4c(c5c6ccccc6n2c5c31)C(=O)NC4 [STAUROSPORINE]	–	–	–	0.25	–	–	–	–	–	–	–	–	–	–	–	–
O=c1c2ncn(CCC(CO)CO)c2nc2[nH]c(-c3ccc4c(c3)OCO4)cn12	44.7	78.8	≥ 100	> 100	> 100	> 100	> 100	40.9	> 100	> 100	> 100	> 100	> 20	> 100	> 100	> 100
Cc1ccc(-c2cn3c(=O)c4ncn(CCC(CO)CO)c4nc3[nH]2)cc1	> 100	> 100	> 100	> 100	> 100	> 100	> 100	> 100	> 100	> 100	> 100	> 100	63.1	> 100	> 100	> 100
COc1cc([C@@H]2c3cc4c(cc3[C@@H](O[C@@H]3O[C@@H]5CO[C@@H](C)O[C@H]5[C@H](O)[C@H]3O)[C@H]3COC(=O)[C@H]23)OCO4)cc(OC)c1O [ETOPOSIDE]	–	0.15	–	0.23	1.06	0.03	0.06	–	1.35	0.04	0.54	–	–	–	–	–
O=c1c2ncn(CCC(CO)CO)c2nc2[nH]c(-c3ccccc3)cn12	> 100	58.3	> 100	78.6	> 100	> 100	> 100	> 100	> 100	> 100	> 100	> 100	> 100	> 100	> 100	> 100
CC(=O)O[C@@]12CO[C@@H]1C[C@H](O)[C@@]1(C)C(=O)[C@H](O)C3=C(C)[C@@H](OC(=O)[C@H](O)[C@@H](NC(=O)OC(C)(C)C)c4ccccc4)C[C@@](O)([C@@H](OC(=O)c4ccccc4)[C@H]21)C3(C)C [DOCETAXEL ANHYDROUS]	–	0.95	–	25	0.003	0.00194	1.63	–	0.89	1.19	0.003	–	–	–	–	–
Nc1nc2c(ncn2CCC(CO)CO)c(=O)[nH]1 [PENCICLOVIR]	0.8	93	> 100	> 100	> 100	> 100	> 100	0.2	> 100	> 100	> 100	0.2	3.5	33.4	> 100	> 100
Nc1nc2c(ncn2COC(CO)CO)c(=O)[nH]1 [GANCICLOVIR]	–	–	> 250	–	–	–	–	0.4	–	–	–	–	–	–	–	–
O=c1c2ncn(CCC(CO)CO)c2nc2[nH]c(-c3ccc(Cl)cc3)cn12	> 100	84.8	> 100	> 100	> 100	> 100	> 100	> 100	> 100	> 100	> 100	> 100	> 100	> 100	> 100	> 100
COc1ccc(-c2cn3c(=O)c4ncn(CCC(CO)CO)c4nc3[nH]2)cc1	1.5	> 100	> 100	> 100	> 100	> 100	> 100	0.8	> 100	> 100	> 100	0.8	66.9	100	> 100	> 100
O=c1c2ncn(CCCCO)c2nc2[nH]c(-c3ccc4c(c3)OCO4)cn12	> 100	92.8	> 100	> 100	> 100	> 100	> 100	> 100	> 100	> 100	> 100	> 100	–	–	–	–
O=c1[nH]c(=O)n([C@H]2C[C@H](O)[C@@H](CO)O2)cc1/C=C/Br [BRIVUDINE]	–	–	> 250	–	–	–	–	> 250	–	–	–	14	0.037	7.9	–	–
COc1ccc(-c2cn3c(=O)c4ncn(CCCCO)c4nc3[nH]2)cc1	> 100	98.9	> 100	> 100	> 100	> 100	> 100	> 100	> 100	> 100	> 100	> 100	–	–	–	–
Nc1ccn(C[C@@H](CO)OCP(=O)(O)O)c(=O)n1 [CIDOFOVIR]	–	–	> 250	–	–	–	–	–	–	–	–	5	–	–	–	0.72
O=c1c2ncn(CCCCO)c2nc2[nH]c(-c3ccc(F)cc3)cn12	> 100	56.1	> 100	> 100	> 100	> 100	> 100	> 100	55.5	> 100	> 100	> 100	–	–	–	–
Nc1nc2c(ncn2CCCCO)c(=O)[nH]1	1.5	72.7	> 100	> 100	> 100	> 100	> 100	2.1	> 100	> 100	> 100	10	76.5	> 100	> 100	> 100
O=c1c2ncn(CCCCO)c2nc2[nH]c(-c3cccs3)cn12	> 100	> 100	> 100	> 100	> 100	> 100	> 100	> 100	> 100	> 100	> 100	> 100	–	–	–	–
Nc1nc2c(ncn2COCCO)c(=O)[nH]1 [ACYCLOVIR]	0.9	–	> 250	–	–	–	–	0.9	–	–	–	100	–	–	–	–
O=c1c2ncn(CCCCO)c2nc2[nH]c(-c3ccc(C(F)(F)F)cc3)cn12	> 100	36.1	> 100	> 100	> 100	> 100	> 100	> 100	52.5	63.8	> 100	> 100	–	–	–	–
O=c1c2ncn(CCCCO)c2nc2[nH]c(-c3ccc(Cl)cc3)cn12	> 100	64.4	> 100	> 100	> 100	> 100	> 100	> 100	> 100	> 100	> 100	> 100	–	–	–	–
Cc1ccc(-c2cn3c(=O)c4ncn(CCCCO)c4nc3[nH]2)cc1	> 100	78.9	> 100	> 100	> 100	> 100	> 100	> 100	> 100	> 100	> 100	> 100	–	–	–	–
